The values below come from ChEMBL document CHEMBL3813689, “Discovery of Potent Benzofuran-Derived Diapophytoene Desaturase (CrtN) Inhibitors with Enhanced Oral Bioavailability for the Treatment of Methicillin-Resistant Staphylococcus aureus (MRSA) Infections” (J Med Chem, 2016).

Active and inactive are the calls of the source. No cut-off for these calls is given here.

One experiment has as its system Staphylococcus aureus. Nature of the experiment: Antibacterial activity against Staphylococcus aureus Mu50 infected Balb/c mouse assessed as reduction of bacterial survival in liver at 1.3 mg, ip bid administered for 4.5 days followed by bacterial infection measured after 5 days. The experiment is classed as functional.
For experiment [1], the target named is T1, 4,4'-diapophytoene desaturase (4,4'-diaponeurosporene-forming) (Staphylococcus aureus (strain Newman)) (UniProt O07855).
T1 sequence (whole entry): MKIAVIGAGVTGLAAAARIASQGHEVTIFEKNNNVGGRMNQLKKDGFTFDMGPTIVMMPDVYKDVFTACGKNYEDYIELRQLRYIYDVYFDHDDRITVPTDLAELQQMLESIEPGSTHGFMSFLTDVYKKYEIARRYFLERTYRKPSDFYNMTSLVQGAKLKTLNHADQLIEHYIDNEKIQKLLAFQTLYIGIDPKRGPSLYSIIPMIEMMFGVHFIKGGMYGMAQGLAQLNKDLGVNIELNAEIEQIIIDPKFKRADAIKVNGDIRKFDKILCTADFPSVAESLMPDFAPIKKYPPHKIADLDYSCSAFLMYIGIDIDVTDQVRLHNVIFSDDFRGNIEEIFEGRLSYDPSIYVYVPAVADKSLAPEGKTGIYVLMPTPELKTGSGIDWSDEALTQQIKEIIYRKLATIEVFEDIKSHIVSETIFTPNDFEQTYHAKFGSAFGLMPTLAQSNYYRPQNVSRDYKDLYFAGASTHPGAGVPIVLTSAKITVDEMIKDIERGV
The note with it: Staphylococcus aureus subsp. aureus str. Newman; 1 uM.

Another experiment deals with Trichophyton verrucosum. The experiment in a line: Antifungal activity against Trichophyton verrucosum measured after 7 days by serial dilution method. The experiment is classed as functional. In outline: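 Broth serial dilution MIC per NCCLS in RPMI 1640 buffered with 0.165 M MOPS; compounds in DMSO diluted in medium. Dermatophytes incubated at 28 °C, read at 7 days. MIC taken as lowest concentration giving ≥80% growth inhibition versus control (turbidity).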

`CN(C/C=C/c1ccc(C(F)(F)F)cc1)Cc1cccc2ccoc12.Cl`: in the experiment with Staphylococcus aureus, the Activity is reported as 2.94 deltalog10CFU. In experiment [1], the inhibition entry is “Active”. For the same compound, the “MIC80 (lowest concentration giving ≥80% growth inhibition)” value in the experiment on Trichophyton verrucosum is greater than 64 mg/L.
